Experimental data published in paper PMC3984342 (mAbs, 2013).
Where two headings read alike, the source gives them in different places.

Tests used:
[1] = METH alone, no antibody; ref Riviere et al.[21]; cited from earlier work
[2] = Preliminary surface plasmon resonance study of on-off rates; assay type: binding; conditions: data not shown
[3] = Isothermal titration calorimetry; assay type: binding
In short: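 For isothermal titration calorimetry, 86 μM METH was titrated into 5 μM antibody at 307 rpm. Each run had 28 injections of 10 μL, spaced 200 s, at 37 °C in PBS pH 6.5. A one-site model gave N, ΔH, ΔS and the association constant (the reciprocal of KD). Activity was derived from N and molecular weights, with 2.07 μg METH/mg mAb taken as 100% active.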

[4] = METH pharmacokinetics in rats after anti-METH mAb treatment; assay type: in vivo, Male, Sprague Dawley rats; conditions: rat
In short: (§1)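 Male Sprague Dawley rats (n = 12/group), housed individually, got a single IV antibody dose via tail vein over about 2 min. The dose was ultracentrifuged (~100,000 g, 1 h, 5 °C) and diluted in PBS (15 mM sodium phosphate, 150 mM NaCl). METH 1 mg/kg (in 0.9% NaCl) or saline was given SC 24 h later. Six tail-vein samples were drawn over 3 wk. Non-compartmental sparse-sampling analysis used mean concentration per time point: ClT = D/AUC, Vdss = D·AUMC/AUC², […].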

[5] = GLP human tissue cross-reactivity study; conditions: human tissues, results not shown
[6] = Modified radioimmunoassay; assay type: binding; conditions: modified RIA, [3H]-METH tracer, complete inhibition curve
[7] = assay type: in vivo, Male, Sprague Dawley rats; conditions: rats, single antibody dose, throughout the study
In short: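 Body weights and general health observations were recorded for each rat throughout the 3-week study after the single IV antibody dose and 24-h SC challenge. Body weight and hematocrit are given as mean ± standard deviation.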

[8] = GLP in vivo rat toxicology study
[9] = Ch-mAb7F9 pharmacokinetics in rats; assay type: in vivo, Male, Sprague Dawley rats; conditions: for ClT / Vdss / t1/2λz: rat
In short: as §1

[10] = Prediction of human elimination half-life from rat values; design: species or system humans; conditions: extrapolated from rat: human ClT about one-third of rat, similar Vdss
[11] = ch-mAb7F9 15 mg/kg IV, saline challenge
[12] = ch-mAb7F9 15 mg/kg IV, with METH 1 mg/kg SC 24 h later
[13] = ch-mAb7F9 150 mg/kg IV, saline challenge
[14] = ch-mAb7F9 150 mg/kg IV, with METH 1 mg/kg SC 24 h later

## (+)-methamphetamine
[1]
  METH ClT: 181400 mL/day/kg
  METH Vdss: 9 L/kg
  METH t1/2λz: 1.1 h

B1: ch-mAb7F9: human-mouse chimeric anti-METH monoclonal antibody; mAb7F9 variable region joined to human IgG2κ constant domains (antibody, V domains shown)
VH: EIQLQQSGPELGKPGASVKVSCRASGFSFADYYIYWVKQSHGKSLELIGYIDPFNGGDTYNQIFKGKATLTVDKSSSTAFMYLNSLTSEDSAVYYCAAFRNPSFDFWGQGTTLTVSS
VL: QIVLIQSPPIMSASPGEKVTLTCSASSSVSSRYLYWYQQKPGSSPKLWIYGTSNLASGVPARFSGSGSGTSFSLTISSMEAEDAASYFCHQWSSFPFTFGSGTKLEIK
[2]
  on-off rates of METH binding: both reactions are fast
[3]; first GMP-compliant lot, converted from ITC stoichiometry
  average activity (capacity for binding METH per quantity of mAb): 1.96 μg METH bound per mg mAb
[3]; read-out: KD (ITC, average), ITC, 37 °C, PBS pH 6.5
  Kd: 49 nM
[4]; 150 mg/kg mAb dose
  decrease of METH clearance compared with mAb7F9: approximately 50%
[4]; METH 1 mg/kg SC 24 h after mAb 15 mg/kg IV
  METH ClT: 13800 mL/day/kg
[4]; METH 1 mg/kg SC 24 h after mAb 150 mg/kg IV
  METH ClT: 926 mL/day/kg
[4]; ch-mAb7F9 15 mg/kg
  decrease of METH Vdss compared with METH alone: ~ 5 fold
  increase in METH t1/2λz compared with METH alone: 2.1 fold
[4]; ch-mAb7F9 15 mg/kg (low dose)
  decrease of METH ClT compared with METH alone: 13 fold
[4]; ch-mAb7F9 150 mg/kg
  decrease of METH Vdss compared with METH alone: ~25 fold
  increase in METH t1/2λz compared with METH alone: 5.9 fold
[4]; ch-mAb7F9 150 mg/kg (high dose)
  decrease of METH ClT compared with METH alone: 196 fold
[5]
  tissue staining: the staining was cytoplasmic
[6]
  Kd: 6.9 nM
[7]
  health changes (eating behavior, body weight): no significant health changes
[8]; GLP rat toxicology study, samples for 56 d, results not shown
  elimination half-life: 190 to 288 h
[8]; rat, single doses, GLP
  no-observed-adverse-effect level, NOAEL: 400 mg/kg
[9]; [11]
  ClT: 6.9 mL/day/kg
  Vdss: 0.1084 L/kg
  t1/2λz: 262 h
[9]; [12]
  ClT: 6.1 mL/day/kg
  Vdss: 0.1151 L/kg
  t1/2λz: 314 h
[9]; [13]
  ClT: 6.5 mL/day/kg
  Vdss: 0.1083 L/kg
  t1/2λz: 276 h
[9]; [14]
  ClT: 7.6 mL/day/kg
  Vdss: 0.1082 L/kg
  t1/2λz: 235 h
[9]; rats, current studies, 15 and 150 mg/kg
  t1/2λz (range over groups): 240 to 312 h
[10]
  predicted t1/2λz in humans: ≤ 3 wk
